Laboratory results: ChEMBL document CHEMBL1133577, “Design and synthesis of piperazine-based matrix metalloproteinase inhibitors” (J Med Chem, 2000)

Experiments:
[1] = biological target: Stromelysin-1 (Homo sapiens, UniProt P08254); experiment: In vitro inhibitory activity against matrix metalloprotease-3 (MMP-3)
[2] = biological target: Matrix metalloproteinase-9 (Homo sapiens, UniProt P14780); experiment: In vitro inhibitory activity against matrix metalloprotease-9 (MMP-9)
[3] = biological target: T1, Matrilysin (Homo sapiens, UniProt P09237); experiment: In vitro inhibitory activity against matrix metalloprotease-7 (MMP-7)
T1 sequence (P09237 whole entry): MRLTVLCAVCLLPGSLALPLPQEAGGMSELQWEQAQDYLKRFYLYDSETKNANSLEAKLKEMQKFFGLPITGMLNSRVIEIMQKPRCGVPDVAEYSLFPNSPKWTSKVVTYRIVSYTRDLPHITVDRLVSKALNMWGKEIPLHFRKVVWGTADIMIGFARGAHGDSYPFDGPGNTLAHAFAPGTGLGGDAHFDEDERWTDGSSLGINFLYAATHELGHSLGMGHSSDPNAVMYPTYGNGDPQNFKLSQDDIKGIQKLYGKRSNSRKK
Summary of the method: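 MMP-7 supplied as active enzyme. It was incubated with 8 µM […] in 50 mM Tris-HCl pH 7.5, 10 mM CaCl2, 0.15 M NaCl, 0.05% Brij for 20-30 min at 37 °C with varying inhibitor. The reaction was quenched with 50 mM EDTA and fluorescence read at ex 328/em 393 nm. Activity is expressed as % of uninhibited control, triplicates; IC50 from 4-parameter logistic fit.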

[4] = biological target: T2, Interstitial collagenase (Homo sapiens, UniProt P03956); experiment: In vitro inhibitory activity against matrix metalloprotease-1 (MMP-1)
T2 sequence (P03956 whole entry): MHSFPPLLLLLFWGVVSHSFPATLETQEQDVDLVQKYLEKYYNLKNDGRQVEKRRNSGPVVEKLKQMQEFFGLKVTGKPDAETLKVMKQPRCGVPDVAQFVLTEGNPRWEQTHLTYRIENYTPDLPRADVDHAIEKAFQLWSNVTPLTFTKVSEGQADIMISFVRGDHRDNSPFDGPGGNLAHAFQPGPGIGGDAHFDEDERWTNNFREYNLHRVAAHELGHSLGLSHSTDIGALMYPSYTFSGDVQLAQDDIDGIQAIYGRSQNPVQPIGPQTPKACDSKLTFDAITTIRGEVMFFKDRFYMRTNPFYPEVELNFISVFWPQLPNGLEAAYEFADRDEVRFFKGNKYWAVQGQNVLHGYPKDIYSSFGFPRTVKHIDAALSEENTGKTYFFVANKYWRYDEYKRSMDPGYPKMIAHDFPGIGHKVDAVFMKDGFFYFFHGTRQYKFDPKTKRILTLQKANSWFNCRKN

[5] = biological target: Collagenase 3 (Homo sapiens, UniProt P45452); experiment: In vitro inhibitory activity against matrix metalloprotease-13 (MMP-13)

Matrix metalloproteinase-9, sequence (P14780 whole entry): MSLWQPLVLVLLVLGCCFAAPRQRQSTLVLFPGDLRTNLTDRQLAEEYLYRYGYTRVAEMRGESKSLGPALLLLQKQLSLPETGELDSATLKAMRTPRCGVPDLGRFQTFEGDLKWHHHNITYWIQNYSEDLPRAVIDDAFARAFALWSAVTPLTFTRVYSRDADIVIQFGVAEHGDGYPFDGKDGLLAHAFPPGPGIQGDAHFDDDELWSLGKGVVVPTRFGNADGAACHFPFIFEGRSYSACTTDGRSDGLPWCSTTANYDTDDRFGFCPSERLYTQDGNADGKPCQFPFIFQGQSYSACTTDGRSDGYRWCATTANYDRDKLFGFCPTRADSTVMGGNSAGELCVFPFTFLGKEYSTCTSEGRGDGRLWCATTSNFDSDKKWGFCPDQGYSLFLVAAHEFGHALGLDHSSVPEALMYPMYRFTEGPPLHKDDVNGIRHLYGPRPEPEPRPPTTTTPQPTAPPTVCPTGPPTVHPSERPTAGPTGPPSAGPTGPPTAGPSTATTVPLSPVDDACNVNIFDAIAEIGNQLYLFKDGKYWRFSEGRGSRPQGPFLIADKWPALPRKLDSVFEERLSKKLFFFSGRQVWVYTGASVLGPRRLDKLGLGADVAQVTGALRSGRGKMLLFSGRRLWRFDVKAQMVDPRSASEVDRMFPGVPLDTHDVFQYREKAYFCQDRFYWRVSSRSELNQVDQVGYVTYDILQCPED
Stromelysin-1, sequence (P08254 whole entry): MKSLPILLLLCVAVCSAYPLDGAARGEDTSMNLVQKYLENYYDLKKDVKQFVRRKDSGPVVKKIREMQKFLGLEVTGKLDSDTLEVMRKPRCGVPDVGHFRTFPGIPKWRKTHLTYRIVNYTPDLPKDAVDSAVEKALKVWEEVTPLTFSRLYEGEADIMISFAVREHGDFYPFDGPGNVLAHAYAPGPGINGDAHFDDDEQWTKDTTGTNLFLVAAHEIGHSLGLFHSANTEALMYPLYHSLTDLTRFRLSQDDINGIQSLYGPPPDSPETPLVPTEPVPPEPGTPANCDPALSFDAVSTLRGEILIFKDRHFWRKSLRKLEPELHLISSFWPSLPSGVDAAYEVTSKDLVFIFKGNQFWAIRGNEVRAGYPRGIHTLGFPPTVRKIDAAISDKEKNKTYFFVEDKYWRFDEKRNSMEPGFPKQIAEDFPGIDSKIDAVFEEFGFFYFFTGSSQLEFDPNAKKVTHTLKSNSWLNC

Row | Compound | IC50 [1] | IC50 [2] | IC50 [3] | IC50 [4] | IC50 [5]
1 | COc1ccc(S(=O)(=O)N2CCN(Cc3ccccc3)CC2C(=O)NO)cc1 (stereo unspecified) | 75 nM | 7.6 nM | 14000 nM | 324 nM | 8 nM
2 | CCCCCCNC(=O)N1CCN(S(=O)(=O)c2ccc(OC)cc2)C(C(=O)NO)C1 (stereo unspecified) | 28 nM | 2.6 nM | 497 nM | 30 nM | 1.4 nM
3 | COc1ccc(S(=O)(=O)N2CCN(c3nc(-c4ccccc4)cs3)CC2C(=O)NO)cc1 (stereo unspecified) | 11 nM | 28 nM | 3290 nM | 325 nM | 
4 | COc1ccc(S(=O)(=O)N2CCNCC2C(=O)NO)cc1 (stereo unspecified) |  | 6.9 nM |  |  | 
5 | COc1ccc(S(=O)(=O)N2CCN(C(=O)c3ccccc3)CC2C(=O)NO)cc1 (stereo unspecified) | 66 nM |  | 1520 nM | 81 nM | 
6 | CCCCCCN(C)C(=O)N1CCN(S(=O)(=O)c2ccc(Br)cc2)C(C(=O)NO)C1 (stereo unspecified) | 175 nM | 13 nM | 1200 nM | 87 nM | 4.5 nM
7 | COc1ccc(S(=O)(=O)N2CCN(C(=O)COc3ccccc3)CC2C(=O)NO)cc1 (stereo unspecified) | 9.5 nM | 3 nM | 908 nM | 92 nM | 
8 | COCCN(CCOC)C(=O)N1CCN(S(=O)(=O)c2ccc(Br)cc2)C(C(=O)NO)C1 (stereo unspecified) | 385 nM | 20 nM | 1130 nM | 49 nM | 3.2 nM
9 | COc1ccc(S(=O)(=O)N2CCN(C(=O)[C@@H](O)C(C)C)CC2C(=O)NO)cc1 (stereo partly specified) | 60 nM | 4.4 nM | 1690 nM | 227 nM | 1 nM
10 | COc1ccc(S(=O)(=O)N2CCN(C(=O)N3CCCCCC3)CC2C(=O)NO)cc1 (stereo unspecified) | 54 nM |  | 2690 nM | 158 nM | 2.9 nM
11 | CCCN(CC1CC1)C(=O)N1CCN(S(=O)(=O)c2ccc(OC)cc2)C(C(=O)NO)C1 (stereo unspecified) | 65 nM |  | 2090 nM |  | 1.1 nM
12 | COc1ccc(S(=O)(=O)N2CCN(C(=O)C3CCCCC3)CC2C(=O)NO)cc1 (stereo unspecified) | 27 nM | 1.8 nM | 2170 nM | 219 nM | 1.5 nM
13 | COc1ccc(S(=O)(=O)N2CCN(C(=O)c3ccno3)CC2C(=O)NO)cc1 (stereo unspecified) | 147 nM |  |  | 62 nM | 
14 | COc1ccc(S(=O)(=O)N2CCN(C(=O)c3cccnc3)CC2C(=O)NO)cc1 (stereo unspecified) | 184 nM | 32 nM | 27700 nM | 994 nM | 57 nM
15 | COc1ccc(S(=O)(=O)N2CCN(C(=O)N3CCN(C)CC3)CC2C(=O)NO)cc1 (stereo unspecified) | 114 nM | 5 nM | 2690 nM | 354 nM | 4.1 nM
16 | COc1ccc(S(=O)(=O)N2CCN(S(=O)(=O)c3c(C)noc3C)CC2C(=O)NO)cc1 (stereo unspecified) | 3.2 nM | 2.4 nM | 1020 nM | 54 nM | 1.3 nM
17 | COc1ccc(S(=O)(=O)N2CCN(C)CC2C(=O)NO)cc1 (stereo unspecified) | 269 nM | 25 nM | 10000 nM |  | 21 nM
18 | COc1ccc(S(=O)(=O)N2CCN(C(C)=O)CC2C(=O)NO)cc1 (stereo unspecified) | 18 nM | 1.8 nM | 821 nM | 73 nM | 1 nM
19 | COc1ccc(S(=O)(=O)N2CCN(C(=O)NCc3ccccc3)CC2C(=O)NO)cc1 (stereo unspecified) | 17 nM | 3.8 nM | 416 nM | 99 nM | 2.4 nM
20 | COc1ccc(S(=O)(=O)N2CCN(S(=O)(=O)c3sc(N)nc3C)CC2C(=O)NO)cc1 (stereo unspecified) | 2.5 nM | 2.1 nM | 1280 nM | 31 nM | 2 nM

Row | Compound | IC50 [1] | IC50 [2] | IC50 [3] | IC50 [4] | IC50 [5]
21 | COc1ccc(S(=O)(=O)N2CCN(C(=O)OCc3ccccc3)CC2C(=O)NO)cc1 (stereo unspecified) |  | 1.9 nM | 232 nM | 24 nM | 1.3 nM
22 | COc1ccc(S(=O)(=O)N2CCN(C(=O)N(C)Cc3ccccc3)CC2C(=O)NO)cc1 (stereo unspecified) | 38 nM |  |  | 322 nM | 1.8 nM
23 | COc1ccc(S(=O)(=O)N2CCN(S(C)(=O)=O)CC2C(=O)NO)cc1 (stereo unspecified) | 3.5 nM | 0.6 nM | 483 nM | 8 nM | 1 nM
24 | COc1ccc(S(=O)(=O)N2CCN(C(=O)c3c(-c4ccccc4)noc3C)CC2C(=O)NO)cc1 (stereo unspecified) | 410 nM | 22 nM | 22100 nM | 1320 nM | 27 nM
25 | COc1ccc(S(=O)(=O)N2CCN(C(=O)Nc3cccc(OC)c3)CC2C(=O)NO)cc1 (stereo unspecified) | 13 nM | 4.1 nM | 1100 nM | 80 nM | 2.8 nM
26 | COc1ccc(S(=O)(=O)N2CCN(C(=S)NCc3ccccc3)CC2C(=O)NO)cc1 (stereo unspecified) | 41 nM | 6.6 nM | 401 nM | 68 nM | 
27 | CCOCCCOC(=O)N1CCN(S(=O)(=O)c2ccc(OC)cc2)C(C(=O)NO)C1 (stereo unspecified) | 5.3 nM | 0.6 nM | 483 nM | 22 nM | 0.7 nM
28 | COc1ccc(S(=O)(=O)N2CCN(C(N)=O)CC2C(=O)NO)cc1 (stereo unspecified) | 20 nM | 2.3 nM | 537 nM | 115 nM | 3.6 nM
29 | COc1ccc(S(=O)(=O)N2CCN(C(=O)OC(C)(C)C)CC2C(=O)NO)cc1 (stereo unspecified) | 60 nM | 2.3 nM | 1460 nM | 81 nM | 
30 | COc1ccc(S(=O)(=O)N2CCN(C(=O)OCc3cccnc3)CC2C(=O)NO)cc1 (stereo unspecified) | 8.9 nM | 1.9 nM | 502 nM | 18 nM | 1 nM
31 | CCCCCC(=O)N1CCN(S(=O)(=O)c2ccc(OC)cc2)C(C(=O)NO)C1 (stereo unspecified) | 39 nM |  | 787 nM | 115 nM | 
32 | COc1ccc(S(=O)(=O)N2CCN(C(=O)NCCc3ccccc3)CC2C(=O)NO)cc1 (stereo unspecified) | 27 nM | 3.6 nM | 824 nM | 70 nM | 
33 | COc1ccc(S(=O)(=O)N2CCN(C(=O)N3CCOCC3)CC2C(=O)NO)cc1 (stereo unspecified) | 124 nM | 8.3 nM | 4350 nM | 228 nM | 54 nM
34 | COc1ccc(S(=O)(=O)N2CCN(S(=O)(=O)c3ccc(OC)cc3)C(C(=O)NO)C2)cc1 (stereo unspecified) | 13 nM | 1.2 nM | 1890 nM | 60 nM | 1.3 nM
35 | COc1ccc(S(=O)(=O)N2CCN(C(=O)c3cccs3)CC2C(=O)NO)cc1 (stereo unspecified) | 15 nM | 1.3 nM | 710 nM | 68 nM | 1.9 nM
36 | CCCCCCN(C)C(=O)N1CCN(S(=O)(=O)c2ccc(OC)cc2)C(C(=O)NO)C1 (stereo unspecified) | 4.3 nM | 6 nM | 3240 nM | 71 nM | 1.9 nM
37 | COc1ccc(S(=O)(=O)N2CCN(C(=O)c3ccco3)CC2C(=O)NO)cc1 (stereo unspecified) | 7.5 nM | 1.6 nM | 642 nM | 25 nM | 2.5 nM
38 | COc1ccc(S(=O)(=O)N2CCN(C(=O)c3snnc3C)CC2C(=O)NO)cc1 (stereo unspecified) | 173 nM | 17 nM | 6090 nM | 1060 nM | 21 nM
39 | COc1ccc(S(=O)(=O)N2CCN(C(=O)c3ccc(-c4ccccc4)cc3)CC2C(=O)NO)cc1 (stereo unspecified) | 23 nM |  | 931 nM | 43 nM | 0.9 nM
40 | CCCCCCN1CCN(S(=O)(=O)c2ccc(OC)cc2)C(C(=O)NO)C1 (stereo unspecified) | 71 nM | 17 nM | 15700 nM | 996 nM | 4.2 nM
